# Compound activity (PubChem BioAssay)
# DSG3 Ab inh = human desmoglein-3 autoantibody binding inhibition; AID 588358; binding (percent of control), % at 10 µM; hit rate 0.48% among 310,000; P32926; DSG3-coupled beads, scFv-anti-DSG3-GFP binding, flow cytometry; stronger effect = lower value;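 active = binding more than 3 SD below its plate's average and above zero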;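 note: hits lower antibody fragment binding to DSG3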
# Target sequence (P32926 whole entry, looked up, the tested form may be a part): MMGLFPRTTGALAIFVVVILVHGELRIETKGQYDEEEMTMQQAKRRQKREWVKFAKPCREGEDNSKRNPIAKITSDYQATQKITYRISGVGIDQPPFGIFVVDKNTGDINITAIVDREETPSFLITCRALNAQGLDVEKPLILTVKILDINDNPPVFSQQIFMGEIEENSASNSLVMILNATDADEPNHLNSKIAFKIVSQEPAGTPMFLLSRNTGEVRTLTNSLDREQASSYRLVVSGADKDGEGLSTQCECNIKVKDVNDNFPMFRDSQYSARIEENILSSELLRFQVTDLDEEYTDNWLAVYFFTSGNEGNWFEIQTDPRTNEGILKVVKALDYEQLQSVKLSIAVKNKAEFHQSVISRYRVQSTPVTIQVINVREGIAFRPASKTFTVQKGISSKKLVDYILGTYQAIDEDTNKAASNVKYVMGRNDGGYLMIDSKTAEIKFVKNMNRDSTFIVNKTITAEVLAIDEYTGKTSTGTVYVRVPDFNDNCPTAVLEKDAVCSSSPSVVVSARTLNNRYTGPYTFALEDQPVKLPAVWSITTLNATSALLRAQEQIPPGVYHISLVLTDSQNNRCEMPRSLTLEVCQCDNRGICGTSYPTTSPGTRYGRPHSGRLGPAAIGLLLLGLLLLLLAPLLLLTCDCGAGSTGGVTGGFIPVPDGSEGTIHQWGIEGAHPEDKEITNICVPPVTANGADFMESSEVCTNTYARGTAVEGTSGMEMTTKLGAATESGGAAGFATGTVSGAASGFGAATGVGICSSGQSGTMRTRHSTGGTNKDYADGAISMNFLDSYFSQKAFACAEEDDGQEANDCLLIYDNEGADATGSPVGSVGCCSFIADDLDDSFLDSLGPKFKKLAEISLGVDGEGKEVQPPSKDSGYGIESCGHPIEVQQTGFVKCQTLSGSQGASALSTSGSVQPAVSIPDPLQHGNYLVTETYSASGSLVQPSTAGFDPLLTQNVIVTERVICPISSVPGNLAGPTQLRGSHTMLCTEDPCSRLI
# Mcl-1 Bim block = disrupts Bim peptide binding to human Mcl-1; Bead-based flow cytometry, Bim peptide-Mcl-1 binding; inhibition, % at 10 µM; hit rate 0.1% among 190,000; AID 1009; in the data active = inhibition above about 40%;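 note: 0% = no compound tracer wells and 100% = peptide blocker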
# Mcl1-Noxa inh = disrupts binding of human Mcl-1 to Noxa peptide; Q07820; TR-FRET Mcl-1/Noxa peptide binding, 2 h; inhibition, % at 21.7 µM; hit rate 1.5% among 220,000;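 active = compounds that cut the protein-peptide binding signal by more than 50% relative to plate controls in a single-dose test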;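 note: His-tagged Mcl-1 with rhodamine Noxa BH3 peptide and terbium anti-His antibody; 0% = Mcl-1 plus Noxa peptide wells and 100% = peptide-only wells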
# Mcl1-Bid inh = disrupts binding of human Mcl-1 to Bid peptide. AID 1021. Q07820. hit rate 0.97% among 220,000. TR-FRET Mcl-1/Bid-Dy647 peptide binding, 1536-well. inhibition, % at 21.7 µM;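 active = compounds that cut the binding signal by more than half at the single screening dose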;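 note: His-tagged Mcl-1 with europium anti-His antibody binding Bid BH3 peptide; 0% = Mcl-1 plus peptide wells and 100% = peptide-only wells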
# MCL1 BIM primary = disrupts human MCL1 binding to BIM-BH3 peptide; inhibition, % at 10.9 µM; GST-MCL1 / FITC-Bim-BH3 fluorescence polarization; Q07820; AID 2057; hit rate 0.68% among 320,000;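 active = inhibition above the mean inhibition of all tested compounds plus 3 SD, set per campaign, cut at about 40% in these data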;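 note: 0% = DMSO wells and 100% = unlabeled Bim-BH3 peptide control; higher means more loss of mP so more displacement of Bim peptide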
# T cell HTS = T cell immune modulation candidate; 2C CD8+ T cell-vesicle binding, flow cytometry; stronger effect = lower value; response (vesicle binding), % at 7 µM; hit rate 0.068% among 330,000;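 active = response, share of CD8 T cells binding vesicles, and their 90th percentile fluorescence all below set limits, cut at about 80% in these data, passing the limit was not always enough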;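 note: values below 100% mean blocked vesicle binding to the CD8+ T cells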
#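 Read-out – percent CD8+ FL2 mean versus row control · System – murine 2C transgenic CD8+ T lymphocytes · Times – 1.5 h cell–vesicle binding at 37 °C, then 20 min icy labelling · Control set – naked vesicles low, QL9 vesicles with vehicle high · Detection – cytometric PE anti-B7-1 and Alexa647 anti-CD8 signals after 1% paraformaldehyde fixation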
# Active calls of the source: *; i = inactive; · = not tested or not shown. This is a sample that favours compounds with a hit; in the whole collection about 2.3% have one here.
SMILES,DSG3 Ab inh,Mcl-1 Bim block,Mcl1-Noxa inh,Mcl1-Bid inh,MCL1 BIM primary,T cell HTS
CCCC1Oc2ccccc2C(=O)N(CC(=O)c2ccc3c(c2)OCCO3)C1=O (stereo not given),·,·,·,·,-6,266
CCOc1ccccc1NC(=O)CN(C)S(=O)(=O)c1cccc2nsnc12,·,3,8,88*,6,322
COc1cc(C2C3=C(Nc4nc(N)[nH]c(=O)c42)c2ccccc2C3=O)ccc1O (stereo not given),88,·,90*,-104,16,279
CCOC(=O)c1ccc(S(=O)(=O)N2CC(=O)Nc3ccccc32)cc1,·,·,·,·,7,282
C[N+]1(CCC(=O)c2ccccc2)CCCCC1,104,-3,-12,56*,-18,i
COc1cc(/C=N/NC(=O)c2cccc(S(=O)(=O)N3CCOCC3)c2)cc(OC)c1O,105,0,46,-29,4,356
COc1cccc(C(=O)Nc2ccc(NC(=O)Cc3ccccc3)cc2)c1,92*,·,·,·,-2,163
Cc1ccc(NC(=O)COC(=O)c2cccc(N3C(=O)c4ccccc4C3=O)c2)cc1,93,·,1,-61,7,121
CCCc1nc2ccccc2c(NC(=O)CN(CC)CC)c1CC,99,-5,26,62*,-2,562
Cc1ccc(CSc2nnc([C@@H]3CCCN3)o2)cc1,104,-1,50,63*,10,821
Cc1nc2ccccc2c(=O)n1/N=C/c1ccccc1O,85,·,8,-26,1,343
CSc1nc(NCCN(C)C)c2sc3nc(-c4ccco4)c4c(c3c2n1)CCC4,116,·,·,·,·,·
CCOC(=O)c1c(-c2ccc(C)o2)csc1NC(=O)CSc1nncs1,105,-2,24,-23,13,i
CCOc1cc(/C=N/Nc2nc(-c3cccs3)c(NC(C)=O)s2)ccc1O,91,·,101*,-81,4,95
CCOc1ccc(N2C(=O)c3cccnc3C2Nc2ccc(F)cc2)cc1 (stereo not given),97,0,19,84*,7,688
COc1c(C)cc(S(=O)(=O)NCc2ccccn2)c(C)c1C,98,·,·,·,9,269
O=C(Nc1c2ccccc2nc2ccccc12)C(Cl)(Cl)Cl,105,3,43,53*,35,198
Cc1sc2ncnc(OCC(=O)Nc3ccc4c(c3)OCCO4)c2c1C,100,1,-5,99*,-5,198
O=C1C=C(N2CCN(c3ccccn3)CC2)C(=O)c2c(O)ccc(O)c21,99,·,·,·,·,·
Cc1cccc2c3c([nH]c12)CCN(C)C3,100,·,·,·,11,226
Cn1nc(NC(=O)C(F)(F)F)c2ncc(-c3ccccc3)nc21,114,·,·,·,·,·
CC(C)NC(=O)C1CCCN(S(=O)(=O)c2ccc(-n3cnnn3)cc2)C1 (stereo not given),95,-2,-12,98*,5,474
Fc1cccc(NC(=S)NNc2ccccc2)c1,106,·,·,·,6,632
Cc1cc(C)cc(C(=O)N/N=C/c2ccoc2)c1,103,·,·,·,1,180
Nc1ccc(C(=O)OCC(=O)Nc2ccc3c(c2)OCO3)cc1[N+](=O)[O-],127,0,52*,-33,-3,236
SMILES,DSG3 Ab inh,Mcl-1 Bim block,Mcl1-Noxa inh,Mcl1-Bid inh,MCL1 BIM primary,T cell HTS
CCCCCC(=O)NCC(C)NC(=O)CCCCC (stereo not given),99,-7,4,4,5,0.0*
CC1(C)CC(=O)C=C(NNC(=O)c2cccnc2)C1,105,·,-13,-36,17,286
O=S(=O)(c1ccccc1F)N1CCN(Cc2nc3ccccc3[nH]2)CC1,103,-2,20,79*,-9,412
CCCSC1=N/C(=C\c2ccsc2)C(=O)S1,98,0,9,-38,5,400
Cc1cc(=O)oc(C)c1C(=O)OCC(=O)c1ccc(Cl)c(Cl)c1,82*,-3,8,4,12,176
NC(=O)c1ccc(-n2c(CCC(=O)O)ccc2-c2cccs2)cc1,97,3,23,-67,0,153
